According to ChEMBL document CHEMBL1153046, “Synthesis and antitumor activity of substituted triazolo[4,3-a]pyrimidin-6-sulfonamide with an incorporated thiazolidinone moiety” (2009):

Experiments:
Assay type in all cases: functional
SK-MEL-2 = test: Growth inhibition of human SK-MEL-2 cells after 48 hrs by sulforhodamine B assay; conditions: SK-MEL-2, 48 h
Method in brief: (§1)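 NCI 60-cell-line panel. Cells are grown in RPMI1640 with 5% fetal calf serum and 2 mM L-glutamine, seeded at a density set by growth characteristics, and preincubated 24 h. Compound is tested at a minimum of five concentrations at 10-fold dilution, with 48 h continuous exposure. Viability is read by sulforhodamine B protein assay. GI50, TGI and LC50 come from dose-response curves.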

MDA-MB-435 = test: Growth inhibition of human MDA-MB-435 cells after 48 hrs by sulforhodamine B assay; conditions: MDA-MB-435, 48 h; method in brief: as §1
SK-MEL-28 = test: Growth inhibition of human SK-MEL-28 cells after 48 hrs by sulforhodamine B assay; conditions: SK-MEL-28, 48 h; method in brief: as §1
MDA-MB-231 = test: Growth inhibition of human MDA-MB-231 cells after 48 hrs by sulforhodamine B assay; conditions: MDA-MB-231, 48 h; method in brief: as §1
SF-268 [1] = test: Growth inhibition of human SF268 cells after 48 hrs by sulforhodamine B assay; conditions: SF-268, 48 h; method in brief: as §1
NCI-H226 = test: Growth inhibition of human NCI-H226 cells after 48 hrs by sulforhodamine B assay; conditions: NCI-H226, 48 h; method in brief: as §1
EKVX = test: Growth inhibition of human EKVX cells after 48 hrs by sulforhodamine B assay; method in brief: as §1
U-251 = test: Growth inhibition of human U251 cells after 48 hrs by sulforhodamine B assay; conditions: U-251, 48 h
Method in brief: (§2)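 NCI 60-cell-line panel (nine cancer types), with cells grown in RPMI1640 plus 5% fetal calf serum and 2 mM L-glutamine. Cells are seeded at a density that depends on the line and preincubated 24 h. Compounds are then applied at a minimum of five 10-fold dilutions over a 5-log range with 48 h continuous exposure. Viability is read by SRB protein assay, and GI50 is derived from dose-response curves in units of 10^-5 M.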

NCI-H322M = test: Growth inhibition of human NCI-H322M cells after 48 hrs by sulforhodamine B assay; method in brief: as §1
NCI-H460 = test: Antiproliferative activity against human NCI-H460 cells assessed as cell growth at 100 uM after 48 hrs by alamar blue assay; conditions: NCI-H460, 48 h, read-out: Activity
Method in brief: (§3)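 NCI three-cell-line primary screen. Cells are seeded and preincubated in microtiter plates. Compound is added at a single 10^-4 M concentration and cultures are incubated 48 h. The end-point is read with alamar blue. Results are given as percent growth relative to untreated control cells.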

CAKI-1 = test: Growth inhibition of human Caki1 cells after 48 hrs by sulforhodamine B assay; conditions: CAKI-1, 48 h; method in brief: as §1
KM12 = test: Growth inhibition of human KM12 cells after 48 hrs by sulforhodamine B assay; conditions: KM12, 48 h; method in brief: as §1
UACC-62 = test: Growth inhibition of human UACC62 cells after 48 hrs by sulforhodamine B assay; conditions: UACC-62, 48 h; method in brief: as §2
786-0 = test: Growth inhibition of human 786-0 cells after 48 hrs by sulforhodamine B assay; conditions: 786-0, 48 h; method in brief: as §1
HCT-116 = test: Growth inhibition of human HCT116 cells after 48 hrs by sulforhodamine B assay; conditions: HCT-116, 48 h; method in brief: as §1
SF-268 [2] = test: Antiproliferative activity against human SF268 cells assessed as cell growth at 100 uM after 48 hrs by alamar blue assay; conditions: SF-268, 48 h, read-out: Activity; method in brief: as §3
ACHN = test: Growth inhibition of human ACHN cells after 48 hrs by sulforhodamine B assay; method in brief: as §1
A549 = test: Growth inhibition of human A549 cells after 48 hrs by sulforhodamine B assay; conditions: A549, 48 h; method in brief: as §1
RXF 393 = test: Growth inhibition of human RXF393 cells after 48 hrs by sulforhodamine B assay; conditions: RXF 393, 48 h; method in brief: as §1
LOX IMVI = test: Growth inhibition of human LOXIMVI cells after 48 hrs by sulforhodamine B assay; method in brief: as §1
SK-OV-3 = test: Growth inhibition of human SKOV3 cells after 48 hrs by sulforhodamine B assay; conditions: SK-OV-3, 48 h; method in brief: as §1
SK-MEL-5 = test: Growth inhibition of human SK-MEL-5 cells after 48 hrs by sulforhodamine B assay; conditions: SK-MEL-5, 48 h; method in brief: as §1
DU-145 = test: Growth inhibition of human DU145 cells after 48 hrs by sulforhodamine B assay; conditions: DU-145, 48 h; method in brief: as §1
PC-3 = test: Growth inhibition of human PC3 cells after 48 hrs by sulforhodamine B assay; conditions: PC-3, 48 h; method in brief: as §1
SNB-19 = test: Growth inhibition of human SNB19 cells after 48 hrs by sulforhodamine B assay; conditions: SNB-19, 48 h; method in brief: as §2
UO-31 = test: Growth inhibition of human UO31 cells after 48 hrs by sulforhodamine B assay; conditions: UO-31, 48 h; method in brief: as §2
IGROV-1 = test: Growth inhibition of human IGROV1 cells after 48 hrs by sulforhodamine B assay; conditions: IGROV-1, 48 h; method in brief: as §1
SN12C = test: Growth inhibition of human SN12C cells after 48 hrs by sulforhodamine B assay; method in brief: as §1
OVCAR-4 = test: Growth inhibition of human OVCAR4 cells after 48 hrs by sulforhodamine B assay; conditions: OVCAR-4, 48 h; method in brief: as §1
HOP-92 = test: Growth inhibition of human HOP92 cells after 48 hrs by sulforhodamine B assay; conditions: HOP-92, 48 h; method in brief: as §1
[3] = read-out: LC50 (the source's name)

Which results are given for `COc1ccc(/C=N/c2nc3[nH]nc(C)n3c(=O)c2S(=O)(=O)NN2C(=O)C(CN3CCOCC3)SC2c2cccs2)cc1` (stereo unspecified)?
GI50 (SK-MEL-2): 8.3 µM; LC50 (concentration killing 50% of cells) (SK-MEL-2): > 100 µM; TGI (SK-MEL-2): 81.9 µM; GI50 (MDA-MB-435): 3.26 µM; TGI (MDA-MB-435): 36 µM; GI50 (SK-MEL-28): 82.1 µM; TGI (SK-MEL-28): > 100 µM; GI50 (MDA-MB-231): 11.7 µM; LC50 (50% lethal concentration) (MDA-MB-231): > 100 µM; TGI (MDA-MB-231): 56.1 µM; GI50 (SF-268 [1]): 18.5 µM; TGI (SF-268 [1]): > 100 µM; CC50 (SF-268 [1]; [3]): > 100 µM; GI50 (NCI-H226): 24.5 µM; LC50 (concentration killing 50% of cells) (NCI-H226): > 100 µM; TGI (NCI-H226): > 100 µM; GI50 (EKVX): 54.1 µM; TGI (EKVX): > 100 µM; GI50 (U-251): 15.6 µM; LC50 (U-251): > 100 µM; TGI (U-251): > 100 µM; GI50 (NCI-H322M): 56.9 µM; TGI (NCI-H322M): > 100 µM; growth at 100 µM (NCI-H460): 13%; GI50 (CAKI-1): 12.1 µM; LC50 (50% lethal concentration) (CAKI-1): > 100 µM; TGI (CAKI-1): > 100 µM; GI50 (KM12): 4.06 µM; GI50 (UACC-62): 3.7 µM; TGI (UACC-62): 31.4 µM; CC50 (UACC-62; [3]): > 100 µM; GI50 (786-0): 5.82 µM; TGI (786-0): > 100 µM; CC50 (786-0; [3]): > 100 µM; GI50 (HCT-116): 4.72 µM; LC50 (concentration killing 50% of cells) (HCT-116): > 100 µM; TGI (HCT-116): 57.4 µM; growth at 100 µM (SF-268 [2]): 56%; GI50 (ACHN): 5.48 µM; TGI (ACHN): > 100 µM; CC50 (ACHN; [3]): > 100 µM; GI50 (A549): 19.1 µM; TGI (A549): > 100 µM; GI50 (RXF 393): 16.6 µM; TGI (RXF 393): 94.2 µM; CC50 (RXF 393; [3]): > 100 µM; GI50 (LOX IMVI): 8.97 µM; TGI (LOX IMVI): > 100 µM; GI50 (SK-OV-3): 20.2 µM; TGI (SK-OV-3): > 100 µM; GI50 (SK-MEL-5): 3.71 µM; TGI (SK-MEL-5): 24 µM; CC50 (SK-MEL-5; [3]): > 100 µM; GI50 (DU-145): 16 µM; LC50 (concentration giving 50% net cell kill) (DU-145): > 100 µM; TGI (DU-145): > 100 µM; GI50 (PC-3): 3.92 µM; LC50 (concentration killing 50% of cells) (PC-3): > 100 µM; TGI (PC-3): 95.8 µM; GI50 (SNB-19): 34.5 µM; TGI (SNB-19): > 100 µM; GI50 (UO-31): 14.5 µM; LC50 (UO-31): > 100 µM; TGI (UO-31): 86.4 µM; GI50 (IGROV-1): 3.95 µM; LC50 (IGROV-1): > 100 µM; TGI (IGROV-1): 34.8 µM; GI50 (SN12C): 16.8 µM; LC50 (SN12C): > 100 µM; TGI (SN12C): 85.7 µM; GI50 (OVCAR-4): > 100 µM; LC50 (OVCAR-4): > 100 µM; TGI (OVCAR-4): > 100 µM; GI50 (HOP-92): 12.4 µM; LC50 (HOP-92): > 100 µM; TGI (HOP-92): > 100 µM
